Test results: ChEMBL document CHEMBL3259662 (ACS Med Chem Lett, 2014)
In brackets after ≈: the same amount, converted by molar mass. Activity calls are given as the source filed them. No cut-off for these calls is given here.

Legend:
[1] = Selectivity index, ratio of cytotoxicity for human BT549 cells to IC50 for Cryptococcus neoformans ATCC 90113; type: toxicity, cell-based, BT-549; conditions: read-out: Selectivity Index
[2] = Selectivity index, ratio of cytotoxicity for human SKOV3 cells to IC50 for Cryptococcus neoformans ATCC 90113; type: toxicity, cell-based, SK-OV-3; conditions: read-out: Selectivity Index
[3] = test system: Aspergillus fumigatus; assay: Antifungal activity against Aspergillus fumigatus by CLSI method; type: functional, organism-based
[4] = Selectivity index, ratio of cytotoxicity for human KB cells to IC50 for Cryptococcus neoformans ATCC 90113; type: toxicity, cell-based; conditions: read-out: Selectivity Index
[5] = test system: Pichia kudriavzevii; assay: Antifungal activity against Candida krusei by CLSI method; type: functional, organism-based
[6] = Selectivity index, ratio of cytotoxicity for pig LLC-PK1 cells to IC50 for Cryptococcus neoformans ATCC 90113; type: toxicity, cell-based; conditions: read-out: Selectivity Index
[7] = test system: SK-OV-3; assay: Cytotoxicity against human SKOV3 cells assessed as cell viability after 48 hrs by neutral red uptake assay; type: cell-based; conditions: sk-ov-3, 48 h
Outline: (§1)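 Neutral red uptake assay in human cancer lines SK-MEL, KB, BT-549 and SK-OV-3 and in noncancerous mammalian kidney cells VERO and LLC-PK1. The highest tested concentration was 10 μg/mL.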

[8] = test system: Lipid bilayer; assay: Binding affinity to small unilamellar vesicles assessed as destruction of membrane by transmission electron microscopy
Outline: (§2)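 Small unilamellar vesicles were made by a literature method, either EYPC/EYPG or EYPC/cholesterol, and incubated with or without peptide. Samples were deposited on carbon-coated copper grids, negatively stained with 2% (w/v) phosphotungstic acid and imaged by TEM to judge vesicle integrity and morphology.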

[9] = test system: Nakaseomyces glabratus; assay: Antifungal activity against Candida glabrata by CLSI method; type: functional, organism-based
[10] = test system: Escherichia coli; assay: Antibacterial activity against Escherichia coli ATCC 35218 after 16 to 20 hrs by CLSI method; type: functional, organism-based
[11] = test system: KB; assay: Cytotoxicity against human KB cells assessed as cell viability after 48 hrs by neutral red uptake assay; type: cell-based; outline: as §1
[12] = test system: Cryptococcus neoformans; assay: Antifungal activity against Cryptococcus neoformans ATCC 90113 after 70 to 74 hrs by CLSI method; type: functional, organism-based; conditions: for IC50 / MIC: Cryptococcus neoformans, ATCC 90113
Outline: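 Growth inhibition of C. neoformans per the CLSI protocol. […] MIC is the lowest test concentration with no detectable growth. MFC is the lowest concentration killing 100% of the organism.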

[13] = test system: BT-549; assay: Cytotoxicity against human BT549 cells assessed as cell viability after 48 hrs by neutral red uptake assay; type: cell-based; conditions: bt-549, 48 h; outline: as §1
[14] = test system: Cryptococcus neoformans; assay: Ratio of amphotericin B MFC to compound MFC for Cryptococcus neoformans ATCC 90113 after 70 to 74 hrs by CLSI method; type: functional
[15] = Selectivity index, ratio of cytotoxicity for human SK-MEL cells to IC50 for Cryptococcus neoformans ATCC 90113; type: toxicity, cell-based; conditions: read-out: Selectivity Index
[16] = test system: Vero; assay: Cytotoxicity against African green monkey Vero cells assessed as cell viability after 48 hrs by neutral red uptake assay; type: cell-based; conditions: chlorocebus sabaeus; outline: as §1
[17] = Binding affinity to EYPC/cholesterol by transmission electron microscopy; outline: as §2
[18] = Binding affinity to EYPC/EYPG assessed as disruption of SUVs integrity by transmission electron microscopy; outline: as §2
[19] = Selectivity index, ratio of cytotoxicity for African green monkey Vero cells to IC50 for Cryptococcus neoformans ATCC 90113; type: toxicity, cell-based; conditions: read-out: Selectivity Index
[20] = test system: LLC-PK1; assay: Cytotoxicity against pig LLC-PK1 cells assessed as cell viability after 48 hrs by neutral red uptake assay; type: cell-based, Sus scrofa; conditions: llc-pk1, 48 h; outline: as §1
[21] = test system: SK-MEL; assay: Cytotoxicity against human SK-MEL cells assessed as cell viability after 48 hrs by neutral red uptake assay; type: cell-based; outline: as §1
[22] = test system: Candida albicans; assay: Antifungal activity against Candida albicans by CLSI method; type: functional, organism-based
[23] = test system: Staphylococcus aureus; assay: Antibacterial activity against Staphylococcus aureus ATCC 29213 by CLSI method; type: functional, organism-based
[24] = test system: Staphylococcus aureus; assay: Antibacterial activity against methicillin-resistant Staphylococcus aureus ATCC 33591 after 16 to 20 hrs by CLSI method; type: functional, organism-based; conditions: for MIC / IC50: Staphylococcus aureus, ATCC 33591; for IC50: read-out: IC50
[25] = Retention time of the compound by reverse phase HPLC analysis; type: physicochemical
Outline: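 Reverse-phase HPLC on a C-18 column (25 cm × 4.6 mm, 5 μM) at 1 mL/min over 40 min. The gradient ran 85−5% with A = 0.1% TFA in H2O and B = 0.1% TFA in CH3CN. Detection was at 220 nm.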

Compound	selectivity ratio [1]	selectivity ratio [2]	Activity [3]	selectivity ratio [4]	Activity [5]	selectivity ratio [6]	Activity [7]	Activity [9]	Activity [10]	Activity [11]	MFC100 [12]	IC50 [12]	MIC [12]	Activity [13]	Ratio [14]	selectivity ratio [15]	Activity [16]	selectivity ratio [19]	Activity [20]	Activity [21]	further results
CC(C)(C)c1ccc(-c2nc(C[C@H](NC(=O)[C@@H](N)CCCNC(=N)N)C(=O)N[C@@H](CCCNC(=N)N)C(=O)NCc3ccccc3)c[nH]2)cc1	> 143	> 143	inactive	> 143	inactive	> 143	> 10 µg/mL	inactive	inactive	> 10 µg/mL	0.16 µg/mL (≈ 0.232 µM)	0.07 µg/mL (≈ 0.102 µM)	0.16 µg/mL (≈ 0.232 µM)	> 10 µg/mL	8	> 143	> 10 µg/mL	> 143	> 10 µg/mL	> 10 µg/mL	Activity [8]: Active; Activity [17]: inactive; Activity [18]: Active; Activity [22]: inactive
CC(C)(C)OC(=O)N[C@@H](CCCNC(=N)N)C(=O)N[C@@H](Cc1c[nH]c(-c2ccc(C(C)(C)C)cc2)n1)C(=O)N[C@@H](CCCNC(=N)N)C(=O)NCc1ccccc1	> 55.6	> 55.6	inactive	> 55.6	inactive	> 55.6	> 10 µg/mL	inactive	inactive	> 10 µg/mL	0.63 µg/mL (≈ 0.798 µM)	0.18 µg/mL (≈ 0.228 µM)	0.63 µg/mL (≈ 0.798 µM)	> 10 µg/mL	2	> 55.6	> 10 µg/mL	> 55.6	> 10 µg/mL	> 10 µg/mL	IC50 [23]: 12.5 µg/mL (≈ 15.9 µM); MBC100 [23]: inactive; MIC [23]: 20 µg/mL (≈ 25.3 µM); MBC100 [24]: inactive; MIC [24]: 20 µg/mL (≈ 25.3 µM); IC50 [24]: 11.5 µg/mL (≈ 14.6 µM); Activity [22]: inactive; Retention_time [25]: 24.41 min
CC(C)(C)OC(=O)N[C@@H](CCCNC(=N)N)C(=O)N[C@@H](Cc1c[nH]c(-c2ccc(-c3ccccc3)cc2)n1)C(=O)N[C@@H](CCCNC(=N)N)C(=O)NCc1ccccc1	> 50	> 50	inactive	> 50	inactive	> 50	> 10 µg/mL	inactive	inactive	> 10 µg/mL	0.31 µg/mL (≈ 0.383 µM)	0.2 µg/mL (≈ 0.247 µM)	0.31 µg/mL (≈ 0.383 µM)	> 10 µg/mL	4	> 50	> 10 µg/mL	> 50	> 10 µg/mL	> 10 µg/mL	IC50 [23]: 6.88 µg/mL (≈ 8.5 µM); MBC100 [23]: inactive; MIC [23]: 20 µg/mL (≈ 24.7 µM); MBC100 [24]: 20 µg/mL (≈ 24.7 µM); MIC [24]: 20 µg/mL (≈ 24.7 µM); IC50 [24]: 10.8 µg/mL (≈ 13.3 µM); Activity [22]: inactive; Retention_time [25]: 24.04 min
